# Assay results taken from ChEMBL document CHEMBL4425122, “Discovery of 1-(1H-Pyrazolo[4,3-c]pyridin-6-yl)urea Inhibitors of Extracellular Signal-Regulated Kinase (ERK) for the Treatment of Cancers” (J Med Chem, 2016).
# Key:
# [1] = Inhibition of ERK (unknown origin) assessed as inhibition of RSK phosphorylation; design: species or system Homo sapiens
# [2] = Solubility in human FaSSIF at pH 6.5; assay type: physicochemical
# Summary of the method: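 Solubility measured in human fasted-state simulated intestinal fluid at pH 6.5.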
# [3] = test system: A375-SM; assay: Antiproliferative activity against human A375SM cells harboring BRAF V600E mutant measured after 96 hrs by Cell Titer-Glo assay; assay type: functional, cell-based
# Summary of the method: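 Cells in DMEM/10 mM HEPES/10% FBS added after compound, incubated 96 h at 37 °C, 5% CO2; equilibrated 15 min at room temperature, viability by CellTiter-Glo luminescence. IC50 from 10-point, 3-fold titration curves.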
# [4] = target: Mitogen-activated protein kinase 1 (Homo sapiens, UniProt P28482); assay: Inhibition of human ERK2 preincubated for 15 mins followed by addition of IMAP peptide substrate and ATP measured after 60 mins by IMAP-FP assay
# Chain of Mitogen-activated protein kinase 1 (P28482 whole entry): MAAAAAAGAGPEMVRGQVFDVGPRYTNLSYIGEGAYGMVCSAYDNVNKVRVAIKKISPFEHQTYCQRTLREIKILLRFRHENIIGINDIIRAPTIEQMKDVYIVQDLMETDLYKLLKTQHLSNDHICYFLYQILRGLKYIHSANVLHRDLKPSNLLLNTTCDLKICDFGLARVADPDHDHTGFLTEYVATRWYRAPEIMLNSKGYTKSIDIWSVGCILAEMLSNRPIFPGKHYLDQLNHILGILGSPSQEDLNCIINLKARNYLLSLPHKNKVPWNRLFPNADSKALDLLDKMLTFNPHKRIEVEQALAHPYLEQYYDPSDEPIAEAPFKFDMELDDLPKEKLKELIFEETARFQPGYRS
# Summary of the method: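 Final: 0.5 nM hERK2, 900 nM unlabeled + 80 nM labeled peptide, 30 µM ATP; 60 min, quenched with IMAP beads in binding buffer with 24 mM NaCl, read by fluorescence polarization after 60 min.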
# [5] = target: Cytochrome P450 3A4 (Homo sapiens, UniProt P08684); assay: Inhibition of CYP3A4 (unknown origin); assay type: ADME
# Chain of Cytochrome P450 3A4 (P08684 whole entry): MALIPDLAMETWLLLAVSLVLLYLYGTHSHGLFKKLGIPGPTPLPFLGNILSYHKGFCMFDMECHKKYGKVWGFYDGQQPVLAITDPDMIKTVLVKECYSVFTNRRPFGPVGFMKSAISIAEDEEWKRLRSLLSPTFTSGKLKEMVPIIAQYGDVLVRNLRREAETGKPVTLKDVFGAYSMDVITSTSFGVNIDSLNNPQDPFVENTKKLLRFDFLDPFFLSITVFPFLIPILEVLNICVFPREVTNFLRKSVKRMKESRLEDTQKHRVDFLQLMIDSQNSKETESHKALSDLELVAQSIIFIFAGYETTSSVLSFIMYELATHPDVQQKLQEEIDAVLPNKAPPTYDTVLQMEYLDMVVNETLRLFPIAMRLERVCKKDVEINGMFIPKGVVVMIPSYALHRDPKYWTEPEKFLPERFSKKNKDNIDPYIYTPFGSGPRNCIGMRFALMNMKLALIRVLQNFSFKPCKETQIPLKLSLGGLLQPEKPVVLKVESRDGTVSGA
# [6] = Inhibition of ERK in human A375SM cells harboring BRAF V600E mutant assessed as inhibition of RSK phosphorylation measured after 4 hrs by mesoscale electrochemiluminescent sandwich assay; assay type: cell-based; details: A375-SM
# Summary of the method: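 A375SM (BRAF V600E melanoma) cells, 10,000 per well, treated 4 h; lysed 20 min at 4 °C in Tris/NaCl/EGTA/EDTA/Triton/NaF buffer with protease and phosphatase inhibitors. Lysate captured with biotin anti-RSK1 on streptavidin MSD plate, detected with SULFO-TAG anti-pRSK (pThr359/Ser363) overnight at 4 °C; electrochemiluminescence read. IC50 from 11-point titration.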
# [7] = target: Voltage-gated inwardly rectifying potassium channel KCNH2 (Homo sapiens, UniProt Q12809); assay: Inhibition of human ERG
# Chain of Voltage-gated inwardly rectifying potassium channel KCNH2 (Q12809 whole entry): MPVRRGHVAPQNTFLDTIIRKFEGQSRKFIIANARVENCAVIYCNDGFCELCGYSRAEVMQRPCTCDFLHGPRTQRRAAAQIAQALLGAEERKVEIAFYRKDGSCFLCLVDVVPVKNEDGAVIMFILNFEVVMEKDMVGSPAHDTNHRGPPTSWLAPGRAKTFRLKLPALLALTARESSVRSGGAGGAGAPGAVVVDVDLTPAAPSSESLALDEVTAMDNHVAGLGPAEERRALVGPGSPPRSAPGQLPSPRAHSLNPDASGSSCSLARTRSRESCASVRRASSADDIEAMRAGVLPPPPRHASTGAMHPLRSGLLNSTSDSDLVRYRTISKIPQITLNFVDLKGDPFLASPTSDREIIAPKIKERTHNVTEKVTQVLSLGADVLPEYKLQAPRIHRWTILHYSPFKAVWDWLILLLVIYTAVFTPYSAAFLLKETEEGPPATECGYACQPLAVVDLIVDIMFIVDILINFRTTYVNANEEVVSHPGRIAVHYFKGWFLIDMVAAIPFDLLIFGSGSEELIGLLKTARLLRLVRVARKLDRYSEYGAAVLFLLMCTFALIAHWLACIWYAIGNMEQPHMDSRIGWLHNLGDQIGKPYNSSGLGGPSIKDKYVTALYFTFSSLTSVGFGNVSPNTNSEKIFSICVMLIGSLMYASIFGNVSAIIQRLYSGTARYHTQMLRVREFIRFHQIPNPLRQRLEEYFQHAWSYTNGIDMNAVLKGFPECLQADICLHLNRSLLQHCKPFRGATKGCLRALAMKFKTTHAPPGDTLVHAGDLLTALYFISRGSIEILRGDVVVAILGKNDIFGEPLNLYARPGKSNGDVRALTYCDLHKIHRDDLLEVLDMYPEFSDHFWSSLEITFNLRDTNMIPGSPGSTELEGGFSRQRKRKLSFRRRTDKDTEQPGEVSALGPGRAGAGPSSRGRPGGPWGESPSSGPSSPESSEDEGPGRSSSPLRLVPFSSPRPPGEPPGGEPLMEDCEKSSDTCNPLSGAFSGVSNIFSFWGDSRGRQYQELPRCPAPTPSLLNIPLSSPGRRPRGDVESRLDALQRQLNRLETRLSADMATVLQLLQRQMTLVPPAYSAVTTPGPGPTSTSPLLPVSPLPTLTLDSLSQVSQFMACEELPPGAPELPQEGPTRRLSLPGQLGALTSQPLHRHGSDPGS
Structure (SMILES),IC50 [1],solubility [2],IC50 [3],IC50 [4],IC50 [5],IC50 [6],IC50 [7]
C[C@@H](NC(=O)Nc1cc2[nH]nc(-c3cnn(C)c3)c2cn1)c1ccccc1,,,,0.3 nM,380 nM,110 nM,> 20000 nM
CCCc1n[nH]c2cc(NC(=O)N[C@H](C)c3ccccc3)ncc12,,,,2 nM,,350 nM,

# Continued, in another order:
IC50 [1],solubility [2],IC50 [3],IC50 [4],IC50 [5],IC50 [6],Structure (SMILES),IC50 [7]
57 nM,38 µM,39 nM,,,,O=C(Nc1ccc2[nH]nc(-c3ccncc3)c2c1)[C@@H]1CCN(CC(=O)N2CCN(c3ccc(-c4ncccn4)cc3)CC2)C1,
,,,0.3 nM,29000 nM,97 nM,C[C@@H](NC(=O)Nc1cc2[nH]nc(-c3ccnc(F)c3)c2cn1)c1ccccc1,> 20000 nM
,,,0.8 nM,,360 nM,C[C@@H](NC(=O)Nc1cc2[nH]nc(-c3ccc(F)cc3)c2cn1)c1ccccc1,
